Test results published in ChEMBL document CHEMBL1142192, “Natural polymorphisms in the human immunodeficiency virus type 2 protease can accelerate time to development of resistance to protease inhibitors” (Antimicrob Agents Chemother, 2007).

Key:
Format in all cases: functional, organism-based
[1] = test system: Human immunodeficiency virus 2; test: Antiviral activity against wild type HIV2 in CBMCs
Procedure, shortened: (§1)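 Cord blood mononuclear cells were infected for 2 h with wild-type virus (HIV-1: subtype B clinical isolate 5512; HIV-2: isolates CBL-20, CBL-23, MVP-15132). Cells were plated onto fivefold drug dilutions (0.00064–10 μM) at 37°C, 5% CO₂, and refed with drug-containing medium on day 3. RT enzyme assay was run on day 7, and IC₅₀ fitted. Means of ≥2 independent experiments, each in duplicate.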

[2] = test system: Human immunodeficiency virus 2; test: Antiviral activity against HIV2 isolate CBL20, CBL23, MVP15132 with […] and L99F mutation in CBMCs
Procedure, shortened: (§2)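 PI-selected variants were obtained by weekly culture passage with escalating drug, 0.05 μM rising to 0.25–10 μM, and phenotyped at week 38. Cord blood mononuclear cells were infected for 2 h and plated onto fivefold drug dilutions from 0.00064 to 10 μM at 37°C, 5% CO₂. Cells were refed with drug on day 3. Day-7 culture-fluid RT activity gave IC50. Means come from at least two experiments, each in duplicate. Fold change is relative to wild-type virus.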

[3] = test system: Human immunodeficiency virus 2; test: Antiviral activity against HIV2 isolate CBL20, CBL23, MVP15132 with […] and […] mutation in CBMCs; procedure, shortened: as §2
[4] = test system: Human immunodeficiency virus 1; test: Antiviral activity against wild type HIV1 in CBMCs; procedure, shortened: as §1
[5] = test system: Human immunodeficiency virus 2; test: Antiviral activity against HIV2 isolate CBL20, CBL23, MVP15132 with […] and L90M mutation in CBMCs; procedure, shortened: as §2
[6] = test system: Human immunodeficiency virus 1; test: Antiviral activity against HIV1 isolate 5512 with […] and M46L mutation in CBMCs; procedure, shortened: as §2
[7] = test system: Human immunodeficiency virus 2; test: Antiviral activity against HIV2 isolate CBL20, CBL23, MVP15132 with 182L mutation in CBMCs; procedure, shortened: as §2
[8] = test system: Human immunodeficiency virus 2; test: Antiviral activity against HIV2 isolate CBL20, CBL23, MVP15132 with 154M mutation in CBMCs; procedure, shortened: as §2
[9] = test system: Human immunodeficiency virus 2; test: Antiviral activity against HIV2 isolate CBL20, CBL23, MVP15132 with 182F mutation in CBMCs; procedure, shortened: as §2
[10] = test system: Human immunodeficiency virus 2; test: Antiviral activity against HIV2 isolate CBL20, CBL23, MVP15132 with 150V mutation in CBMCs; procedure, shortened: as §2
[11] = test system: Human immunodeficiency virus 2; test: Antiviral activity against HIV2 isolate CBL20, CBL23, MVP15132 with V62A and L99F mutation in CBMCs; procedure, shortened: as §2
[12] = test system: Human immunodeficiency virus 1; test: Antiviral activity against HIV1 isolate 5512 with M36I/M and V82T mutation in CBMCs; procedure, shortened: as §2
[13] = test system: Human immunodeficiency virus 1; test: Antiviral activity against HIV1 isolate 5512 with D30N, […] and […] mutation in CBMCs; procedure, shortened: as §2

SMILES	IC50 [1] [nM]	IC50 [2] [nM]	IC50 [3] [nM]	IC50 [4] [nM]	IC50 [5] [nM]	IC50 [6] [nM]	IC50 [7] [nM]	IC50 [8] [nM]	IC50 [9] [nM]	IC50 [10] [nM]	IC50 [11] [nM]	IC50 [12] [nM]	IC50 [13] [nM]
CC(C)(C)NC(=O)[C@@H]1CN(Cc2cccnc2)CCN1C[C@@H](O)C[C@@H](Cc1ccccc1)C(=O)N[C@H]1c2ccccc2C[C@H]1O [INDINAVIR]	16	825	388	27	1110	45	64	236	544	72	143	14	25
CCC[C@@]1(CCc2ccccc2)CC(O)=C([C@H](CC)c2cccc(NS(=O)(=O)c3ccc(C(F)(F)F)cn3)c2)C(=O)O1 [TIPRANAVIR]	160	2910	2030	92	145	42	4440	1110	306	316	524	192	1
Cc1c(O)cccc1C(=O)N[C@@H](CSc1ccccc1)[C@H](O)CN1C[C@H]2CCCC[C@H]2C[C@H]1C(=O)NC(C)(C)C [NELFINAVIR]	64	2240	1750	14	2560	31	106	624	244	132	961	10	677
CC(C)CN(C[C@@H](O)[C@H](Cc1ccccc1)NC(=O)O[C@H]1CCOC1)S(=O)(=O)c1ccc(N)cc1 [AMPRENAVIR]	440	> 10000	> 10000	26	> 10000	116	528	> 10000	965	> 10000	98	3	19
Cc1cccc(C)c1OCC(=O)N[C@@H](Cc1ccccc1)[C@@H](O)C[C@H](Cc1ccccc1)NC(=O)[C@H](C(C)C)N1CCCNC1=O [LOPINAVIR]	4	414	375	2	524	1	75	481	145	203	496	7	–
